Data set [1] can be described thus: Cytotoxicity against human HEK293 cells assessed as cell viability incubated for 72 hrs by Alamar blue assay. The data set is classed as cell-based. The gist of the method:
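HEK293 cells handled with the same incubation, compound addition and timing as the 72 h parasite assay. Alamar Blue, diluted in growth medium, was incubated 4 h at 37 °C/5% CO2, then 20 h at room temperature before plate read.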

Data set [2] is described as follows: Intrinsic clearance in human liver microsomes at […] by LC-MS/MS analysis. Format: ADME, Microsome. The gist of the method: (§1)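 Liver microsomes (human, mouse or rat) at 0.4 mg/mL protein, 37 °C, with an NADPH-regenerating system. Compound at 0.25 or 0.5 μM. Acetonitrile/diazepam quench, LC-MS quantitation. CLint from the first-order degradation rate constant.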
In general terms: Liver microsomes are vesicles of endoplasmic reticulum, rich in cytochrome P450 enzymes.

Data set [3] can be described thus: Intrinsic clearance in rat liver microsomes at […] by LC-MS/MS analysis. The data set is classed as ADME, Microsome. In outline: as §1
The nature of data set [4]: Intrinsic clearance in human hepatocytes measured per 10^6 cells at 0.25 uM by LC-MS analysis. The data set is classed as ADME, cell-based, Hepatocyte. The following applies: read-out: CLH. The gist of the method:
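Compound at 0.25 μM incubated with cryopreserved human or rat hepatocytes (1×10^6 cells/mL) in Krebs–Henseleit buffer at 37 °C. Quenched with acetonitrile containing diazepam. LC-MS quantitation. CLint from the first-order degradation rate constant.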

Data set [5] can be described thus: Stability in human plasma assessed as compound remaining at 1000 ng/ml after 2 hrs by LC-MS analysis. Format: ADME, cell-free. To be noted: read-out: Stability. The gist of the method: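 Pooled plasma (human, 3 donors; or male Sprague Dawley rat) spiked to nominal 1000 ng/mL, with at most 0.2% DMSO and 0.4% acetonitrile final. Held at 37 °C with timed aliquots. LC-MS against matrix standards with diazepam internal standard. Percent remaining is relative to the 5 min sample.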

Another data set concerns the target CYP2C9 (Homo sapiens, UniProt P11712). Nature of the data set: Inhibition of CYP2C9 (unknown origin) at 10 uM by UPLC-MS analysis relative to control. The data set is classed as ADME. The gist of the method: (§2)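 Human liver microsomes, using a substrate-specific metabolite approach. Test compound at 1 and 10 μM. Reference inhibitors: furafylline (1A2), sulfaphenazole (2C9), quinidine (2D6), ketoconazole (3A4). Specific metabolites quantified by UPLC-MS. Percent inhibition relative to incubation without inhibitor.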

The next data set has as its target CYP2D6 (Homo sapiens, UniProt P10635). Nature of the data set: Inhibition of CYP2D6 (unknown origin) at 10 uM by UPLC-MS analysis relative to control. The data set is classed as ADME. In outline: as §2
For a further data set, the target named is CYP3A4 (Homo sapiens, UniProt P08684). Nature of the data set: Inhibition of CYP3A4 (unknown origin) at 10 uM by UPLC-MS analysis relative to control. Format: ADME. In outline:
as §2

Data set [6] concerns the target Voltage-gated inwardly rectifying potassium channel KCNH2 (Homo sapiens, UniProt Q12809). Nature of the data set: Inhibition of human ERG by QPatch automated patch clamp system. The gist of the method: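 hERG current recorded on a QPatch automated patch clamp at four concentrations in 0.5-log steps.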
On the technique in general: Patch clamp records ionic current or voltage across a cell membrane.

Data set [7] relates to Plasmodium falciparum. Nature of the data set: Antiplasmodial activity against liver stage Plasmodium falciparum NF54 sporozoites infected in human hepatocytes assessed as parasite killing measured after 96 hrs by schizont assay. Format: functional, organism-based. To be noted: NF54, 96 h.
For data set [8], the system named is Plasmodium falciparum. Nature of the data set: Antiplasmodial activity against liver stage Plasmodium falciparum NF54 sporozoites infected in human hepatocytes assessed as maximal parasite killing measured after 96 hrs by schizont assay relative to control. The data set is classed as functional.
The test system of data set [9] is Plasmodium falciparum. Nature of the data set: Antiplasmodial activity against asexual blood stage Plasmodium falciparum 3D7 (MR4) infected in erythrocytes assessed as parasite reduction ratio at 10 times of IC50 concentration treated up to 120 hrs measured after 21 days of serial dilution. Format: functional. The following applies: time hrs <=120. The gist of the method: (§3)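 Samples taken every 24 h and washed free of drug. Viable parasites counted by limiting dilution: 3-fold serial dilutions, four independent series, growth scored at 21 days and confirmed at 28 days.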

Data set [10] relates to Plasmodium falciparum. Nature of the data set: Antiplasmodial activity against asexual blood stage Plasmodium falciparum 3D7 (MR4) infected in erythrocytes assessed as parasite clearance time for 99.9% organism. Format: functional. The gist of the method:
as §3

Data set [11] has as its system Plasmodium falciparum. Nature of the data set: Antimalarial activity against Plasmodium falciparum K1 harbouring Pf-crt, Pf-mdrl,Pf-dhfr, Pf-dhps mutated loci assessed as inhibition of parasite growth incubated for […] by [3H]hypoxanthine incorporation assay based liquid scintillation counting method. The data set is classed as functional, organism-based. In outline: (§4)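 Drug-resistant laboratory P. falciparum strains were compared against the sensitive strain NF54. Growth inhibition was read by a modified [3H]hypoxanthine incorporation assay over 72 h. IC50 is the mean of two independent biological replicates. Chloroquine and artesunate served as controls.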

For data set [12], the system named is Plasmodium falciparum. Nature of the data set: Antimalarial activity against Plasmodium falciparum 7G8 harbouring Pf-crt, Pf-mdrl,Pf-dhfr, Pf-dhps mutated loci assessed as inhibition of parasite growth incubated for […] by [3H]hypoxanthine incorporation assay based liquid scintillation counting method. Format: functional, organism-based. The gist of the method:
as §4

Data set [13] deals with Plasmodium falciparum. Nature of the data set: Antimalarial activity against Plasmodium falciparum TM90C2b harbouring Pf-crt, Pf-mdrl,Pfd-hfr, Pf-cytbQ0 mutated loci assessed as inhibition of parasite growth incubated for […] by [3H]hypoxanthine incorporation assay based liquid scintillation counting method. The data set is classed as functional, organism-based. In outline: as §4

Data set [14] relates to Plasmodium falciparum. Nature of the data set: Antimalarial activity against wild type Plasmodium falciparum Dd2 assessed as inhibition of parasite growth incubated for […] by [3H]hypoxanthine incorporation assay based liquid scintillation counting method. The data set is classed as functional, organism-based. The gist of the method:
(§5)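 Genetically engineered P. falciparum lines carried mutations introduced into the Dd2 wild-type strain, which was tested alongside them. Growth inhibition was read by [3H]hypoxanthine incorporation over 72 h. IC50 is the mean of two independent biological replicates. Chloroquine and artesunate served as controls.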

Data set [15] concerns Plasmodium falciparum. Nature of the data set: Antimalarial activity against Plasmodium falciparum Dd2 ELQ-300 mutant harbouring Pf-cytB assessed as inhibition of parasite growth incubated for […] by [3H]hypoxanthine incorporation assay based liquid scintillation counting method. The data set is classed as functional, organism-based. The gist of the method: as §5
Data set [16] relates to Plasmodium falciparum. Nature of the data set: Antimalarial activity against Plasmodium falciparum Dd2 DDD498 mutant harbouring Pf-cytB assessed as inhibition of parasite growth incubated for […] by [3H]hypoxanthine incorporation assay based liquid scintillation counting method. Format: functional, organism-based. In outline:
as §5

Data set [17] is described as follows: Ratio of drug level in whole blood to plasma in Sprague-Dawley rat by LC-MS analysis. The data set is classed as ADME, cell-free. The following applies: whole blood and plasma. In outline:
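Apparent whole-blood-to-plasma partitioning measured in vitro in rat blood.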

The subject of data set [18] is Plasmodium falciparum. Nature of the data set: Antimalarial activity against Plasmodium falciparum 3D70087/N9 infected in humanized NODscidlL2Rgamma null mouse model assessed as reduction in parasitemia at 50 mg/kg, po for 4 consecutive days measured after 7 days of post infection relative to control. The following applies: 3D70087/N9, po, 96 h, time 4 day. The data set is classed as functional. The gist of the method:
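P. falciparum humanized SCID mouse model. Monosodium tetrahydrate salt given orally at 50 or 100 mg/kg on 4 consecutive days, n = 2 mice per group. Parasitemia read at day 7 post infection versus untreated controls.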

Data set [19] in a line: Toxicity in SCID mouse infected with Plasmodium falciparum 3D70087/N9 at 50 to 100 mg/kg, po for 4 consecutive days measured after 7 days of post infection. Format: organism-based. The following applies: in vivo, 96 h, dose 50-100 mg/kg, time 4 day.
Data set [20] concerns Plasmodium falciparum. Nature of the data set: Antimalarial activity against Plasmodium falciparum NF54 assessed as inhibition of parasite growth incubated for 72 hrs by [3H]hypoxanthine incorporation assay based liquid scintillation counting method.

Sequence of Voltage-gated inwardly rectifying potassium channel KCNH2 (Q12809 whole entry): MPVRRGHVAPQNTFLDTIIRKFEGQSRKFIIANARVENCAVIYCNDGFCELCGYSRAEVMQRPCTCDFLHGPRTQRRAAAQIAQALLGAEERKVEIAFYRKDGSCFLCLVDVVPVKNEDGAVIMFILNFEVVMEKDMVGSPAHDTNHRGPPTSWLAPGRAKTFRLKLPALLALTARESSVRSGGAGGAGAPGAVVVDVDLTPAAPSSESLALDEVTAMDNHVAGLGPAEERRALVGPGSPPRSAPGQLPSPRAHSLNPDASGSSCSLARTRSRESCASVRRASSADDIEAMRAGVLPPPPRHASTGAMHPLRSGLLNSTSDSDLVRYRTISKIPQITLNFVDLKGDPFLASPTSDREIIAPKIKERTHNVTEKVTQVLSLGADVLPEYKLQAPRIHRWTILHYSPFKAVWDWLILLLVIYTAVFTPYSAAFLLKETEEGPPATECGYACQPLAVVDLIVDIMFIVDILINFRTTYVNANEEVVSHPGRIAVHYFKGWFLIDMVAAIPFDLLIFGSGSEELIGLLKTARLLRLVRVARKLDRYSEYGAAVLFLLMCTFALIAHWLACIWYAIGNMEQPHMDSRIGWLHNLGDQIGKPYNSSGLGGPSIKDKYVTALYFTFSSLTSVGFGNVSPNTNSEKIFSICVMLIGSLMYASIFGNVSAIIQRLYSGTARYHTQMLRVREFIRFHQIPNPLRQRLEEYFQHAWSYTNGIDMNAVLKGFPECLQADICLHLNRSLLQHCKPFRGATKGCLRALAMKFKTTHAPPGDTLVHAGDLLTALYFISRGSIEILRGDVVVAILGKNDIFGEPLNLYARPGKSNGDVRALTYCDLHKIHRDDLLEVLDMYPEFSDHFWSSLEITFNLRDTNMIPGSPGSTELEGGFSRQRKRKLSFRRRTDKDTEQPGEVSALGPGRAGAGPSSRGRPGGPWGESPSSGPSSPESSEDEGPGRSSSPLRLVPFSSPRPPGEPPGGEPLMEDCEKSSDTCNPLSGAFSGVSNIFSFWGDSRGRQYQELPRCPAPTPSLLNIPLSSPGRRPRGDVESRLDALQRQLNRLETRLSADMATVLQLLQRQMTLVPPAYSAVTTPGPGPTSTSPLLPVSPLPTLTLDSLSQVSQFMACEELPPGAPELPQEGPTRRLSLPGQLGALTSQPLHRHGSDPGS
Sequence of CYP2D6 (P10635 whole entry): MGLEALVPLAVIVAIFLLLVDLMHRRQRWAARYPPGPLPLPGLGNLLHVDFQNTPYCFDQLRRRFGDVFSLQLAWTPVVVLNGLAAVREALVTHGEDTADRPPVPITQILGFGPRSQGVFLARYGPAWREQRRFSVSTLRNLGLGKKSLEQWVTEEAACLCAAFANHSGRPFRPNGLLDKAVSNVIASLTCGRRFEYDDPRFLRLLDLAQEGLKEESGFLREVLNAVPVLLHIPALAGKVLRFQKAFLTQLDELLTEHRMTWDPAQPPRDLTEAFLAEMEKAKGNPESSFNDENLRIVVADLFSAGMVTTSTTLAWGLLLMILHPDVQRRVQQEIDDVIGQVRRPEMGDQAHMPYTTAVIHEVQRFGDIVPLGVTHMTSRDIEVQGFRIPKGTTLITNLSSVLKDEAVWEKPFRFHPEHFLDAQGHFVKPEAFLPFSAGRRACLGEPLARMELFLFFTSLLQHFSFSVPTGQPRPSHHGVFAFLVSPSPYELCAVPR
Sequence of CYP3A4 (P08684 whole entry): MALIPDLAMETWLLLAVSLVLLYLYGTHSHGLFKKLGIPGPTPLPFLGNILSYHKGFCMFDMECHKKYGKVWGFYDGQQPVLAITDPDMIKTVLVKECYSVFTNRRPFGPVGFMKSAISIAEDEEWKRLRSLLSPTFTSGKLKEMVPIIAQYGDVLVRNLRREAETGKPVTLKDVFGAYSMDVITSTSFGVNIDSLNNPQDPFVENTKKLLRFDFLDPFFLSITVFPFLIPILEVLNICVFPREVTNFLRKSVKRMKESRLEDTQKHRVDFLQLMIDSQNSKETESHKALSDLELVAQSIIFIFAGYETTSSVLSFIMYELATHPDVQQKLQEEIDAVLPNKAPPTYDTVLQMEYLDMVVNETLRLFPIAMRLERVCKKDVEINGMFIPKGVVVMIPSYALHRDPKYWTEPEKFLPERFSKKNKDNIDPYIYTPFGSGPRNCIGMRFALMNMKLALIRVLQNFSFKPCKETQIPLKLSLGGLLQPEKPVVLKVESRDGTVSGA
Sequence of CYP2C9 (P11712 whole entry): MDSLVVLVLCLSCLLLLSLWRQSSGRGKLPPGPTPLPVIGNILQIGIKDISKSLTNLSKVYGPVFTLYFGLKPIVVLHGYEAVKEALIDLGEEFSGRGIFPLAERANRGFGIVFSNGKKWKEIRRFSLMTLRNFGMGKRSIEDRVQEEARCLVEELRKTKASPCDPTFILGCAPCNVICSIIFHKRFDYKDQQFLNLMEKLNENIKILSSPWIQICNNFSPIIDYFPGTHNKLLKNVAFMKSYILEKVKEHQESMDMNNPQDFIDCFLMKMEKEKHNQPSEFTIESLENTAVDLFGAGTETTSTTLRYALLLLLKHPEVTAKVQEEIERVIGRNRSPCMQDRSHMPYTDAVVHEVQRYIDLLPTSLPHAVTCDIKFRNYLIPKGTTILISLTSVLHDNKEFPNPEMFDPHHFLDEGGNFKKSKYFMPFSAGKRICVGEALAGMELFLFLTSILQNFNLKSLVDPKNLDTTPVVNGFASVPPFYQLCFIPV

In the case of `CCc1cccc(CNC(=O)c2nc3cccc(COCc4ccc(C(=O)O)cc4)c3c(=O)[nH]2)c1`, in data set [1], the cytotoxic concentration (CC50) (commonly the concentration at which the toxic effect on the cells reaches its halfway point) at 72 h was greater than 40000 nM. The CLH came out at 35 uL/ml.millig in [2] and 36 uL/ml.millig in [3]. Also, the hepatocyte CLint at 0.25 µM in [4] is 15 µL/min/1e6 cells. For the same molecule, the remaining at 2 h, 1000 ng/ml in [5] turned out to be 100%. For the same molecule, the inhibition (usually the drop in the measured response relative to a control, in per cent) at 10 µM at CYP2C9 was 55%; on CYP2D6, less than 10%; at CYP3A4, less than 10%. The IC50 (as a rule, the concentration needed to halve the response being measured) in data set [6] is greater than 30000 nM; in the data set with Plasmodium falciparum [7] it was 75 nM; with Plasmodium falciparum [11], 31 nM; in the data set on Plasmodium falciparum [12] it was 16 nM; with Plasmodium falciparum [13], 24 nM; with Plasmodium falciparum [14] it was 33 nM. The 50% inhibitory concentration (IC50) with Plasmodium falciparum [15] was determined as 20 nM; in the data set with Plasmodium falciparum [16] it was 19 nM; in the data set on Plasmodium falciparum [20] it was 60 nM. In the data set on Plasmodium falciparum [8], the Emax (usually the maximal effect, on the per cent scale that the assay sets) turned out to be 50%. Moreover, in the data set with Plasmodium falciparum [9], the Ratio was 4.6. Also, in the data set with Plasmodium falciparum [10], the Time is 32 h. Besides, the blood plasma ratio in [17] was found to be 0.62. Besides, in the data set with Plasmodium falciparum [18], the inhibition in vivo – broadly, the drop in the measured response relative to a control, in per cent – at 50 mg/kg amounted to 65%. Besides, the Activity result in data set [19] is recorded as “Non-Toxic”.

Values taken from ChEMBL document CHEMBL4828745, “Discovery and Structure-Activity Relationships of Quinazolinone-2-carboxamide Derivatives as Novel Orally Efficacious Antimalarials” (J Med Chem, 2021).
